The values below come from ChEMBL document CHEMBL4425094, “Novel Benzo[a]quinolizidine Analogs Induce Cancer Cell Death through Paraptosis and Apoptosis” (J Med Chem, 2016).

For data set [1], the system named is DU-145. Description: Cytotoxicity against human DU145 cells assessed as cell growth inhibition after 24 hrs by MTT assay. The format is functional, cell-based. The note with it: DU-145, 24 h. The essentials: (§1)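 Cells seeded 24 h in RPMI 1640 + 10% FBS. RWPE-1 was kept in K-SFM with bovine pituitary extract and EGF. Cells then exposed to compounds for 24 h at 37 °C, 5% CO2, with DMSO vehicle and docetaxel as positive control. MTT added for 4 h, absorbance read at 570 nm. Triplicate runs, IC50 reported as mean of three experiments.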

Data set [2] has as its system PC-3M. Description: Induction of immature autophagy i in human PC3M-lluc-C6 cells xenografted in athymic Balb/c mouse assessed as increase in LC3 protein levels at 15 mg/kg, ip administered every 2 days for 18 days by Western blot and immunohistochemical staining method. The format is functional, organism-based. The essentials:
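Male athymic BALB/c-nu mice (6 weeks) carried subcutaneous right-flank PC3M-luc-C6 xenografts (5 × 10^6 cells). At ~0.1 cm3 they were grouped (n = 5) and given 15 mg/kg i.p. suspension every 2 days; placebo and docetaxel 15 mg/kg were controls. Tumors were analyzed by Western blot and by immunohistochemistry (anti-LC3 1:800, anti-p62 1:500, overnight 4 °C, HRP/DAB, hematoxylin counterstain).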

The test system of data set [3] is HeLa. Description: Cytotoxicity against human HeLa cells assessed as cell growth inhibition after 24 hrs by MTT assay. It counts as functional, cell-based. The essentials: as §1
Data set [4] deals with PC-3. Nature of the data set: Cytotoxicity in human PC3 cells assessed as reduction in cell viability incubated for 22 hrs after ER stress inhibitor 4-PBA exposure for 2 hrs by MTT assay. It counts as functional, cell-based. The method in brief: (§2)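 PC3 cells pretreated 2 h with 4-PBA (100 μM), then compound added for a further 22 h. Viability measured by MTT. GRP78 assessed by Western blot, along with XBP1 mRNA splicing analysis. Morphology by phase contrast.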

Data set [5] deals with T1, Eukaryotic translation initiation factor 2-alpha kinase 3 (Homo sapiens) (UniProt Q9NZJ5).
T1 sequence (whole entry): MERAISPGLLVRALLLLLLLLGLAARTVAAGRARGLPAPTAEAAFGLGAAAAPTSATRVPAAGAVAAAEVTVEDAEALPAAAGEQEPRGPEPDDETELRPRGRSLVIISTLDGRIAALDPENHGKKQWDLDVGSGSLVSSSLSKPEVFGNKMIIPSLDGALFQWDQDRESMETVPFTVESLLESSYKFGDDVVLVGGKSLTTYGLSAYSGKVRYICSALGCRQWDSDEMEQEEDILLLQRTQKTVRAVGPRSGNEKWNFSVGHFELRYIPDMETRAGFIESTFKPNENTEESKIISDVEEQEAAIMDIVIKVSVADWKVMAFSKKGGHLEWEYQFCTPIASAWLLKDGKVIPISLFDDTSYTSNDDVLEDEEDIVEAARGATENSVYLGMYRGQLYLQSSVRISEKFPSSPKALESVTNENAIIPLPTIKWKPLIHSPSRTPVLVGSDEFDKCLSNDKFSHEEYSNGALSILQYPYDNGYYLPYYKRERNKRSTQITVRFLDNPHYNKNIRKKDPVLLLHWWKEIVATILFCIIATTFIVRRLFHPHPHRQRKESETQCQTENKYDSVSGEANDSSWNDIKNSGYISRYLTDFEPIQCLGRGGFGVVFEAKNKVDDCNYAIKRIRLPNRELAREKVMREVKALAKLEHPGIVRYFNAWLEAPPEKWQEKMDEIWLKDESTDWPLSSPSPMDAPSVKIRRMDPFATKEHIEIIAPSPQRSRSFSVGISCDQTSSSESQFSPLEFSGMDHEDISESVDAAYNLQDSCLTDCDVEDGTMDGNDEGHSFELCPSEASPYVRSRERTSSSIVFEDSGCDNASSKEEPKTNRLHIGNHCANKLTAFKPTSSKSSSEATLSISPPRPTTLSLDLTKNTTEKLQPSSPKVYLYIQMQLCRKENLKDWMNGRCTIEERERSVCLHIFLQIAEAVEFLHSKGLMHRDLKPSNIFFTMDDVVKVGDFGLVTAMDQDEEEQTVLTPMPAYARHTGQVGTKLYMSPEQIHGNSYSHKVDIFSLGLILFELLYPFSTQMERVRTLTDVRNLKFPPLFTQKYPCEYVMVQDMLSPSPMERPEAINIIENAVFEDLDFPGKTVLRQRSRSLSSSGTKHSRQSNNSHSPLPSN
Nature of the data set: Activation of PERK phosphorylation in human PC3 cells after 24 hrs by Western blot analysis. It counts as cell-based. The method in brief: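 PC3 cells in RPMI 1640 with 10% FBS, treated with compound for timed intervals. DMSO vehicle control. Lysis in RIPA buffer, 40 μg protein per lane on SDS-PAGE, transfer to nitrocellulose. Primary antibodies overnight at 4 °C, HRP-secondary 45 min, ECL detection. GAPDH or β-actin used as loading control.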

The test system of data set [6] is PC-3. Description: Induction of ER stress in human PC3 cells assessed as activation of XBPI mRNA incubated for 22 hrs after ER stress inhibitor 4-PBA exposure for 2 hrs by Western blot analysis. The format is functional, cell-based. The essentials:
as §2

Data set [7] concerns PC-3. Description: Induction of ER stress in human PC3 cells assessed as formation of vacuoles after 8 to 24 hrs […]. The format is functional, cell-based.
For data set [8], the system named is PC-3. Description: Induction of autophagy in human PC3 cells assessed as vacuole formation at 1 uM after 24 hrs in presence of PI3K inhibitor 3-MA by phase-contrast microscopic analysis. The format is functional, cell-based. The essentials: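 PC3 cells were pretreated with the autophagy inhibitor (3-MA or E64d), then exposed to 1 μM test agent for 24 h. Morphology was imaged by phase-contrast microscopy, and viability was read by MTT at 570 nm. Comparison was against agent-only cells.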

The test system of data set [9] is PC-3. Description: Induction of apoptosis in human PC3 cells assessed as early apoptotic cells at 1 uM after 24 hrs by Annexin V-FITC/propidium iodide based flow cytometric analysis (reference value: 2.3 %). The format is functional. The method in brief:
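PC3 cells exposed to 0.5, 1 or 2 μM for 24 h, then stained with Annexin V-FITC and PI and analyzed by FACSCalibur flow cytometry. Populations assigned as necrotic (Annexin V−/PI+), late apoptotic (double positive), normal (Annexin V−/PI−) and early apoptotic (Annexin V+/PI−). DMSO vehicle control.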

A short description of data set [10]: Toxicity in athymic Balb/c mouse assessed as body weight loss at 15 mg/kg, ip administered every 2 days for 18 days. The format is organism-based. The note with it: in vivo. The method in brief: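 Male athymic BALB/c-nu mice bearing subcutaneous PC3M-luc-C6 xenografts, n = 5 per group. Dosing was 15 mg/kg i.p. every 2 days for 18 days versus placebo and docetaxel 15 mg/kg groups. Body weight was recorded over the treatment period.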

Data set [11] relates to MCF7. Nature of the data set: Cytotoxicity against human MCF7 cells assessed as cell growth inhibition after 24 hrs by MTT assay. The format is functional, cell-based. The note with it: MCF7, 24 h. The essentials:
as §1

For data set [12], the system named is PC-3. Nature of the data set: Growth inhibition of human PC3 cells at IC30 in presence of […] by MTT assay. It counts as functional.
In data set [13] the test system is PC-3. Nature of the data set: Induction of cytoplasmic vacuolation in human PC3 cells assessed as increase in size and number of vacuoles at 1 uM by phase-contrast microscopic analysis. The format is functional, cell-based. Particulars: TDE = time-dependent effect. The method in brief:
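PC3 cells in RPMI 1640 with 10% FBS at 37 °C, 5% CO2, treated with 1 μM agent for 0−24 h; DMSO vehicle control. Vacuole appearance, size and number followed over time by phase-contrast microscopy at constant magnification.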

Activity calls are given as the source filed them. The rule behind the calls is not given here.

Turning to `Cc1cc(C)cc(COc2cc3c(cc2OCc2cc(C)cc(C)c2)[C@@H]2C[C@H](O)C[C@@H](C)N2CC3)c1` (racemic), the results for the IC50 in data set [1], in data set [3] and in data set [11] were 1.96 µM, 1.65 µM and 0.51 µM, respectively. Moreover, the result in data set [2], in [5] and in data set [7] was Active. The result in [4], in [6] and in data set [8] was inactive. For the same molecule, the Activity in data set [9] is 5.9%; in [10], 16.3 g; in data set [13] it was “Tde”. Further, the “growth inhibition (GI)” value in [12] is on record as 54%.
